In the library only some 1.9% were active in any assay of this set; here they are far more common.
ADAM10 inh – human ADAM10 inhibitors, primary screen, biochemical, QFRET, HTS. Disintegrin and metalloproteinase domain-containing protein 10 (Homo sapiens), O14672. recombinant ADAM10, EDANS/DABCYL FRET peptide cleavage, 3 h. inhibition, % at 7 µM. 370,000 compounds, 0.62% hits. AID 720582, 2013;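 active = inhibition above a per-campaign cutoff equal to the mean of compounds falling between control-based bounds plus 3 SD, cut at about 20% in these data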;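 also: 0% = DMSO wells while the 100% control is not disclosed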
Target sequence (O14672 214-748 limits assumed): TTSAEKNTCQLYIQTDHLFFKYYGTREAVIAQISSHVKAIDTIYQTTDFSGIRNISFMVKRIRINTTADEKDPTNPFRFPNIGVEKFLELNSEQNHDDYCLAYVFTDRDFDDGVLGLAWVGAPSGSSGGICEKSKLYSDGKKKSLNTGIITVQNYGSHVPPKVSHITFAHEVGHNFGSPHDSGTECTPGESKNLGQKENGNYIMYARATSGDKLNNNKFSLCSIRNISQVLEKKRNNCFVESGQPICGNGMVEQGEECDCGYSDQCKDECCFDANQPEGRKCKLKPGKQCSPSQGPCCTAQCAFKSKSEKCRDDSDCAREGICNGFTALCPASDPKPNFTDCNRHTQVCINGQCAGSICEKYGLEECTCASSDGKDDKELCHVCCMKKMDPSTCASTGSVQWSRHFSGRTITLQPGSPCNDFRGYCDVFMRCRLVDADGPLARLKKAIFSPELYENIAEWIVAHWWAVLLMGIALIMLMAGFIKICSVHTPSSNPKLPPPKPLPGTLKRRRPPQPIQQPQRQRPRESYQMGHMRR
FAS TE block – FAS thioesterase domain inhibitors, primary screen, biochemical, fluorescence intensity, uHTS. Fatty acid synthase (Homo sapiens), P49327. recombinant FAS-TE, OMFH fluorogenic substrate, fluorescence endpoint. inhibition, % at 15 µM. 360,000 compounds, 0.67% hits. AID 602261, 2012;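 active = compounds whose normalised, plate-corrected inhibition of enzyme fluorescence in the single-dose primary screen is 50% or more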;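 also: 0% = DMSO with enzyme and 100% = substrate without enzyme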
SENP1 FRET inh – human SENP1 catalytic domain inhibitors, primary screen, biochemical, FRET, uHTS; inhibition, % at 10 µM; Sentrin-specific protease 1 (Homo sapiens), Q9P0U3; AID 624204, 2012; recombinant SENP1 catalytic domain, CyPet-SUMO1-YPet FRET cleavage; 360,000 compounds, 0.21% hits;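 active = inhibition at least 30% at 10 µM, raw YFP signal under a set limit, fluorescence ratio 0.5 to 1.5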;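 also: 0% = enzyme with DMSO and 100% = no enzyme wells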
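Assay system: hSENP1 catalytic domain, recombinant. Amount: SENP1 enzyme, 20 pM final. Schedule: 50 min reaction, RT, dark. Technique: FRET, CFP and YFP emission. Control set: no-enzyme wells low, DMSO-plus-enzyme wells high control.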
ADAM17 inh – ADAM17 inhibitors, primary screen, biochemical, QFRET. AID 720648, 2013. inhibition, % at 6.95 µM. Disintegrin and metalloproteinase domain-containing protein 17 (Homo sapiens), P78536. 370,000 compounds, 0.83% hits. recombinant ADAM17, EDANS/DABCYL FRET peptide cleavage;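 active = inhibition above the mean of compounds lying between control limits plus 3 SD, set per campaign, cut at about 8.5% in these data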;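 also: 0% = DMSO-only wells as the low control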
FAS-TE inh conf – FAS thioesterase domain inhibitors, confirmation, biochemical, fluorescence intensity, single concentration; recombinant FAS-TE, OMFH fluorogenic substrate; 2,300 compounds, 45% hits; shares compounds with FAS TE block; inhibition, % at 15 µM;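 active = compounds inhibiting the enzyme by at least 50% at 15 µM in any one of the replicates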;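 also: 0% = enzyme with DMSO only and 100% = wells lacking enzyme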
SENP1 inh conf – human SENP1 catalytic domain inhibitors, confirmation, biochemical, FRET endpoint, single concentration; recombinant SENP1, CyPet-SUMO1-YPet FRET cleavage; 520 compounds, 34% hits; shares compounds with SENP1 FRET inh; inhibition, % at 10 µM; in the data active = inhibition mostly above about 35%, no sharp cut-off; inactive = mostly below about 32%;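 also: 0% = enzyme with DMSO and 100% = no enzyme control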
SENP1 kin conf – human SENP1 catalytic domain inhibitors, confirmation, biochemical, kinetic FRET, single concentration; shares compounds with SENP1 FRET inh; recombinant SENP1, CyPet-SUMO1-YPet FRET kinetic cleavage; inhibition, % at 10 µM; 520 compounds, 26% hits; AID 651690, 2012; in the data active = inhibition mostly above about 32%, no sharp cut-off; inactive = mostly below about 29%;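 also: 0% = DMSO with enzyme and 100% = no enzyme substrate only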
ADAM10 confirm – human ADAM10 inhibitors, confirmation, biochemical, QFRET, triplicate; 2,100 compounds, 1% hits; inhibition, % at 6.95 µM; shares compounds with ADAM10 inh; ADAM10 QFRET peptide cleavage, EDANS fluorescence; AID 743208, 2013;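 active = inhibition above about 20% chosen separately for each screening run, limit read from the data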;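 also: 0% = DMSO wells and 100% = marimastat wells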
ADAM17 ctr – ADAM17 inhibitors, counter-screen for ADAM10 exosite inhibitor project, biochemical, QFRET, high throughput; shares compounds with ADAM10 inh; ADAM17 QFRET peptide cleavage, EDANS fluorescence; inhibition, % at 6.95 µM; 2,100 compounds, 0.5% hits;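 active = mean triplicate inhibition above the solvent-only control wells' mean plus 3 SD, cut at about 12% in these data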;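 also: 0% = DMSO wells and 100% = marimastat wells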
Numbers without * were called inactive; · = no result shown.

SMILES | ADAM10 inh | FAS TE block | SENP1 FRET inh | ADAM17 inh | FAS-TE inh conf | ADAM10 confirm | ADAM17 ctr | others
O=C(NN1C(=O)C2C(c3ccccc3)C=CC(c3ccccc3)C2C1=O)c1cccc(Br)c1 (configuration not stated) | 21* | 54* | 40* | 8 | 45* | 10 | 5 | SENP1 inh conf=11;SENP1 kin conf=12
Nc1[nH]c(C(=O)c2ccccc2)c(-c2ccc(Cl)cc2Cl)c1C(=O)NCCC1=CCCCC1 | -15 | · | · | -7 | · | · | ·
Oc1ccc(Cl)cc1Sc1cc(Cl)ccc1O | 25* | 88* | -1 | 6 | 98* | 8 | 2
Cc1ccc2c(c1)NC(=O)[C@@]1(C)[C@@H](c3ccccc3)[C@H]3COc4ccccc4[C@@H]3N1C2=O | 27* | 68* | -1 | 4 | 27 | 10 | 3
COc1ccc2c(c1)CCCN2C(=O)C1CCCN(S(=O)(=O)c2ccc(Br)s2)C1 (configuration not stated) | -1 | · | · | 5 | · | · | ·
CCN(CC)S(=O)(=O)c1cccc(-c2n[nH]c(=S)n2/N=C/c2ccc(OC(F)F)cc2)c1 | 20* | 52* | -2 | 8 | 44 | 6 | 3
O=C(NC(Cc1ccccc1)C(=O)N1CCCCCC1)c1ccccc1 (configuration not stated) | 9 | 2 | -1 | 2 | · | · | ·
CCN(CC)S(=O)(=O)c1cccc(-c2n[nH]c(=S)n2/N=C/c2ccc(OC)cc2)c1 | 13 | 3 | 2 | 5 | · | · | ·
COC(=O)C1=C(C)N(Cc2cccc(C(F)(F)F)c2)C(=NCc2cc(OC)c(OC)c(OC)c2)NC1c1ccccc1 (configuration not stated) | 4 | · | · | 2 | · | · | ·
CCCCN(C)c1c2c(nc3ncnn13)CCCC2 | 2 | · | · | 2 | · | · | ·
C[C@H](CO)N1C[C@H](C)[C@H](CN(C)S(=O)(=O)c2ccc(Cl)cc2)OCc2ccccc2-c2c(n(C)c3ccccc23)C1=O | 36* | 69* | -1 | 12* | 28 | 13 | 4
CCOC1=C2[C@@H](CN(S(=O)(=O)c3ccc(C)cc3)[C@H]2c2cccc3ccccc23)[C@H]2C(=O)N(c3ccccc3)C(=O)[C@H]2C1 | 21* | 77* | 4 | 6 | 14 | 10 | 3
CCNC(=O)COC(=O)COc1ccc(Cl)cc1C | -9 | -2 | 3 | -1 | · | · | ·
COc1ccc(N2CCN(CCCNC(=O)CCc3ccc(F)cc3)CC2)cc1 | 0 | · | · | -3 | · | · | ·
COc1cc2c(c(OC)c1OC)-c1c(cc(OC)c(OC)c1OC)C[C@H](C)[C@H](C)C2 | 0 | 3 | 2 | -1 | · | · | ·
CC1CCC2(CC1)CCC2NCc1ccc(Cl)c(Cl)c1 (configuration not stated) | -4 | · | · | -5 | · | · | ·
COc1ccc(N2C(=O)N3[C@H](c4ccc(Br)cc4)[C@@H]4C(=O)N(C(C)(C)C)C(=O)[C@@H]4[C@]3(Cc3ccccc3)C2=O)cc1 | 24* | 71* | 3 | 7 | 40 | 4 | 1
CCS(=O)(=O)c1ccc2oc(Nc3ccc(C(C)(C)C)cc3)nc2c1 | 24* | 76* | 2 | 6 | 52* | 1 | 0
CCOC(=O)c1c(NC(=O)CSc2nnc(-c3ccccc3)n2CC)sc(C(C)=O)c1C | 23* | 51* | -1 | 4 | 17 | -2 | 0
CN(Cc1ccccc1)C(=O)c1cccc(NC(=O)Cc2ccc(NC(=O)C3CCN(S(=O)(=O)c4cccc([N+](=O)[O-])c4)CC3)cc2)c1 | -4 | 37 | 4 | 0 | · | · | ·
Cc1ccccc1C(=O)NC(=S)Nc1ccc(Cc2ccncc2)cc1 | 6 | 7 | 3 | 3 | · | · | ·
COc1cc(=O)oc(C=O)c1C | -10 | · | · | 0 | · | · | ·
NC(=O)[C@@H]1CC2(CC(c3cccc(NC(=O)CC(c4ccccc4)c4ccccc4)c3)=NO2)CN1C(=O)COc1ccc(Cl)cc1 (some centres not stated) | 23* | 60* | -2 | 8 | 17 | 14 | 4
O=C1[C@H]2[C@@H](c3ccc(F)cc3)N3C(=O)N(c4ccccc4)C(=O)[C@@]3(Cc3ccccc3)[C@H]2C(=O)N1C1CCCCC1 | 24* | 59* | -1 | 7 | 36* | 1 | 1
C=CCN1c2ccccc2[C@]23C[C@@H](C(=O)OC)N(C(=O)NC4CCCC4)C2=NC(C(=O)OC)=C(C(=O)OC)[C@H]13 | 21* | 75* | 1 | 10* | 0 | 3 | 1
Cc1ccc(S(=O)(=O)/C(C#N)=C/c2c(N3CCN(C)CC3)nc3ccccn3c2=O)cc1 | -28 | 18 | -16 | -8 | · | · | ·
O=C1OCCN1c1ccccc1 | -9 | -8 | -1 | -3 | · | · | ·

Screening results (PubChem)
